≈ marks a conversion by molar mass, not a printed value.
What was measured:
[1] = molecular target: Cytochrome P450 2D6 (Homo sapiens, UniProt P10635); assay: Inhibition of CYP2D6 (unknown origin); assay type: ADME
[2] = Inhibition of cynomolgus monkey 11beta-HSD2; design: species or system Macaca fascicularis
[3] = test system: Cynomolgus monkey; assay: Toxicity in cynomolgus monkey assessed as HPA axis activation by measuring DHEAS level at 1 to 10 mg/kg for 7 days; assay type: organism-based, Macaca fascicularis; details: in vivo, 168 h
[4] = Permeability from basolateral to apical side in human Caco2 cells; assay type: ADME, cell-based; details: Caco-2, read-out: permeability
[5] = molecular target: Cytochrome P450 2B6 (Homo sapiens, UniProt P20813); assay: Inhibition of CYP2B6 (unknown origin); assay type: ADME
[6] = test system: Rattus norvegicus; assay: Renal toxicity in rat at 300 mg/kg for 2 weeks; assay type: organism-based; details: in vivo, 336 h
Outline: (§1)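 Exploratory rat toxicology study lasting 2 weeks, with 300 mg/kg as the highest dose given. The study assessed hypokalemia, plasma volume expansion, hypertension and renal toxicity.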

[7] = molecular target: 11-beta-hydroxysteroid dehydrogenase 1 (Rattus norvegicus, UniProt P16232); assay: Inhibition of rat 11beta-HSD1
[8] = test system: Plasma; assay: Drug metabolism in rat plasma assessed as ketone A formation at […], iv; assay type: ADME, organism-based; details: in vivo
[9] = Volume of distribution at steady state in cynomolgus monkey at 1 mg/kg, iv; assay type: ADME, organism-based, Macaca fascicularis; details: in vivo, read-out: Vdss
[10] = Apparent elimination half life in cynomolgus monkey at 1 mg/kg, iv; assay type: ADME, organism-based, Macaca fascicularis; details: in vivo, read-out: betat1/2(app) (converted)
[11] = in vivo; details: mouse, adipose tissue / plasma, iv, 5 mg/kg
[12] = Tmax in non-fasting diet-induced obese cynomolgus monkey administered via oral gavage; assay type: ADME, Macaca fascicularis; details: in vivo
[13] = Protein binding in rat plasma; assay type: ADME, cell-free; details: read-out: PPB (converted)
[14] = test system: Liver; assay: Metabolic stability in mouse liver microsomes assessed as parent compound remaining after 10 mins; assay type: ADME, microsome; details: microsomes, 10 min
Outline: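 Parent compound remaining after a 10 min incubation with human, mouse or rat liver microsomes.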

[15] = Metabolic stability in rat liver microsomes assessed as UGT-mediated glucuronidation of compound by measuring half life in presence of UDPGA; assay type: ADME
Outline: (§2)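 Liver microsomal glucuronidation incubations in the presence of UDPGA; parent half-life determined.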

[16] = molecular target: Cytochrome P450 2C19 (Homo sapiens, UniProt P33261); assay: Inhibition of CYP2C19 (unknown origin); assay type: ADME
[17] = Protein binding in mouse plasma; assay type: ADME, cell-free; details: read-out: PPB (converted)
[18] = Metabolic stability in human liver microsomes assessed as UGT-mediated glucuronidation of compound by measuring half life in presence of UDPGA; assay type: ADME; outline: as §2
[19] = Aqueous solubility of the compound in pH 6.5 solution; assay type: physicochemical; details: pH 6.5, pH 6.5
Outline: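 Aqueous solubility measured at pH 6.5.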

[20] = AUC (0 to 24 hrs) in dog at 1 mg/kg, iv; assay type: ADME, organism-based, Canis lupus familiaris; design: time < 24 hr, dose 1 mg/kg, route intravenous; details: in vivo
[21] = Metabolic stability in cynomolgus monkey liver microsomes assessed as UGT-mediated glucuronidation of compound by measuring half life in presence of UDPGA; assay type: ADME, Macaca fascicularis; outline: as §2
[22] = test system: Rattus norvegicus; assay: Toxicity in rat assessed as hypertension at 300 mg/kg for 2 weeks; assay type: organism-based; details: in vivo, 336 h; outline: as §1
[23] = molecular target: Cytochrome P450 1A2 (Homo sapiens, UniProt P05177); assay: Inhibition of CYP1A2 (unknown origin); assay type: ADME
[24] = test system: Rattus norvegicus; assay: Toxicity in rat assessed as plasma volume expansion at 300 mg/kg for 2 weeks; assay type: organism-based; details: in vivo, 336 h; outline: as §1
[25] = Oral bioavailability in dog at 2 mg/kg; assay type: ADME, organism-based, Canis lupus familiaris; details: in vivo
[26] = test system: Cynomolgus monkey; assay: In vivo inhibition of 11beta-HSD1 in non-fasting diet-induced obese cynomolgus monkey assessed as plasma concentration required to show decrease in corticosterone excursion pretreated via oral gavage for 30 mins followed by DHC administration measured up to 60 mins by enzyme immunosorbent assay; assay type: functional, organism-based; details: Macaca fascicularis
Outline: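 Cynomolgus monkeys given test compound at a predetermined time before the experiment, chosen from its pharmacokinetics. Substrate DHC (rodent substrate, used in place of cortisone) given afterwards. Blood sampled at various times. Design otherwise similar to the mouse DHC challenge.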

[27] = Protein binding in human plasma; assay type: ADME, cell-free; details: read-out: PPB (converted)
[28] = Oral bioavailability in rat at 10 mg/kg; assay type: ADME, organism-based; details: in vivo
[29] = in vivo; details: mouse, brain / plasma, iv, 5 mg/kg
[30] = AUC (0 to 24 hrs) in rat at 300 mg/kg; assay type: ADME, organism-based; design: dose 300 mg/kg, time < 24 hr; details: in vivo
[31] = Apparent elimination half life in dog at 1 mg/kg, iv; assay type: ADME, organism-based, Canis lupus familiaris; details: in vivo, read-out: betat1/2(app) (converted)
[32] = test system: Plasma; assay: Drug metabolism in dog plasma assessed as ketone A formation at 1 mg/kg, iv; assay type: ADME, organism-based, Canis lupus familiaris; details: in vivo
[33] = molecular target: hERG (Homo sapiens, UniProt Q12809); assay: Inhibition of human ERG at 30 uM by patch clamp assay relative to control
Outline: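 hERG channel, patch clamp; percent inhibition at 30 μM.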

[34] = Apparent elimination half life in mouse at 5 mg/kg, iv; assay type: ADME, organism-based; details: in vivo, read-out: betat1/2(app) (converted)
[35] = molecular target: Cytochrome P450 3A4 (Homo sapiens, UniProt P08684); assay: Inhibition of CYP3A4 (unknown origin); assay type: ADME
[36] = Total plasma clearance in mouse at 5 mg/kg, iv; assay type: ADME, organism-based
[37] = molecular target: Cytochrome P450 2C8 (Homo sapiens, UniProt P10632); assay: Inhibition of CYP2C8 (unknown origin); assay type: ADME
[38] = Total plasma clearance in dog at 1 mg/kg, iv; assay type: ADME, organism-based, Canis lupus familiaris
[39] = test system: Cynomolgus monkey; assay: Toxicity in cynomolgus monkey assessed as HPA axis activation by measuring DHEA level at 1 to 10 mg/kg for 7 days; assay type: organism-based, Macaca fascicularis; details: in vivo, 168 h
[40] = test system: Plasma; assay: Drug metabolism in cynomolgus monkey plasma assessed as ketone A formation at 1 mg/kg, iv; assay type: ADME, organism-based, Macaca fascicularis; details: in vivo
[41] = Volume of distribution at steady state in dog at 1 mg/kg, iv; assay type: ADME, organism-based, Canis lupus familiaris; details: in vivo, read-out: Vdss
[42] = Volume of distribution at steady state in mouse at 5 mg/kg, iv; assay type: ADME, organism-based; details: in vivo, read-out: Vdss
[43] = molecular target: 11-beta-hydroxysteroid dehydrogenase 1 (Mus musculus, UniProt P50172); assay: Inhibition of 11beta-HSD1 in mouse 3T3L1 cells; assay type: cell-based
Outline: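 Mouse adipocyte-like 3T3-L1 cell line, not genetically manipulated, so that inhibition acts on the cells' native mouse 11β-HSD1 activity.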

[44] = test system: Plasma; assay: Drug uptake in po dosed non-fasting diet-induced obese mouse plasma after 3 hrs; assay type: ADME, organism-based; details: in vivo
Outline: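 Nonfasting diet-induced obese male mice, groups of n = 6 matched for body weight. Tail bleed at −60 min, then oral dosing with vehicle (0.5% Methocel, 0.1% Tween 80 in water) or drug. DHC 10 mg/kg given orally 60 min later. Bleeds at 30, 60 and 120 min after DHC. Plasma corticosterone measured by enzyme immunosorbent assay. Drug levels measured in terminal bleed samples.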

[45] = molecular target: 11-beta-hydroxysteroid dehydrogenase type 2 (Mus musculus, UniProt P51661); assay: Inhibition of mouse 11beta-HSD2
[46] = molecular target: Cytochrome P450 2E1 (Homo sapiens, UniProt P05181); assay: Inhibition of CYP2E1 (unknown origin); assay type: ADME
[47] = molecular target: Cytochrome P450 2C9 (Homo sapiens, UniProt P11712); assay: Inhibition of CYP2C9 (unknown origin); assay type: ADME
[48] = Permeability from apical to basolateral side in human Caco2 cells; assay type: ADME, cell-based; details: Caco-2, read-out: permeability
[49] = test system: Rattus norvegicus; assay: MRT in rat at […], iv; assay type: ADME, organism-based; details: in vivo

Sequence of Cytochrome P450 2C8 (P10632 whole entry): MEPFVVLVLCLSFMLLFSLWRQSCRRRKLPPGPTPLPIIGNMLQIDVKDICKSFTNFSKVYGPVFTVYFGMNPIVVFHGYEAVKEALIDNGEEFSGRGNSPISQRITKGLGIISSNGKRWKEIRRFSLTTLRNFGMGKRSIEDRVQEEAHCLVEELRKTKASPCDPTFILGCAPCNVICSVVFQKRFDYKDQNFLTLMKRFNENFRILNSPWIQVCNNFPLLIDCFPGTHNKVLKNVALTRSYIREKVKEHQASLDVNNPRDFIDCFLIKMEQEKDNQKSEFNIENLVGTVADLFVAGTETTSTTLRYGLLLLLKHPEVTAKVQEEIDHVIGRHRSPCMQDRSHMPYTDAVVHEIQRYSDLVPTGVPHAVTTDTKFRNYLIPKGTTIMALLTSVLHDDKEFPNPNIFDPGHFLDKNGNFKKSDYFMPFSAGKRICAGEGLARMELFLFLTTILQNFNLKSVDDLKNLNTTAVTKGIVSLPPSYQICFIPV
Sequence of 11-beta-hydroxysteroid dehydrogenase 1 (Mus musculus, UniProt P50172) (P50172 whole entry): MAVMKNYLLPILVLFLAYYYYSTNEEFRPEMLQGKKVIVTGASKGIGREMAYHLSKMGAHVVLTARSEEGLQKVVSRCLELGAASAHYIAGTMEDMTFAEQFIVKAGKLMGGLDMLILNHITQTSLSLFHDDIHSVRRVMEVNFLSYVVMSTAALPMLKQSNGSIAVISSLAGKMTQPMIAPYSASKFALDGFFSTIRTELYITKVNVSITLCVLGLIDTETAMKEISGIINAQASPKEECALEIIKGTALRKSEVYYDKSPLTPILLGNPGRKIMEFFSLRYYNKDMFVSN
Sequence of 11-beta-hydroxysteroid dehydrogenase 1 (Rattus norvegicus, UniProt P16232) (P16232 whole entry): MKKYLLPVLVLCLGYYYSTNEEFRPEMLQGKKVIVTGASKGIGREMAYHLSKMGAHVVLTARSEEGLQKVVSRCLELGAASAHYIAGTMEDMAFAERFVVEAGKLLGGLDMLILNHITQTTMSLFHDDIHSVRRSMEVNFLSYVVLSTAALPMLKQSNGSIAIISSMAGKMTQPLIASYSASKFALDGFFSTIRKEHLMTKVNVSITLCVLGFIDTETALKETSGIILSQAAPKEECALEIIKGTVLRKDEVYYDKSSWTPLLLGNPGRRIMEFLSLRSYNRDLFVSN
Sequence of 11-beta-hydroxysteroid dehydrogenase type 2 (P51661 whole entry): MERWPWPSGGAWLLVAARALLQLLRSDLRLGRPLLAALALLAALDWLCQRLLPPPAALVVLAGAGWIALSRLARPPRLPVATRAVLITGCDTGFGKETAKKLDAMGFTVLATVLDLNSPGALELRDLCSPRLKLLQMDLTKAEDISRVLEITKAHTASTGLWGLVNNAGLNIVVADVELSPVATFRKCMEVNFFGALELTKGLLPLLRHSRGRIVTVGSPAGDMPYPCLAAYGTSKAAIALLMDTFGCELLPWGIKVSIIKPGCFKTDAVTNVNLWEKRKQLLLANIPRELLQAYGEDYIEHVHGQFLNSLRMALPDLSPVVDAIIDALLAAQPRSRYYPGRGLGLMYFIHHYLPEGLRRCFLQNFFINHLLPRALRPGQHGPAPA
Sequence of Cytochrome P450 2C19 (P33261 whole entry): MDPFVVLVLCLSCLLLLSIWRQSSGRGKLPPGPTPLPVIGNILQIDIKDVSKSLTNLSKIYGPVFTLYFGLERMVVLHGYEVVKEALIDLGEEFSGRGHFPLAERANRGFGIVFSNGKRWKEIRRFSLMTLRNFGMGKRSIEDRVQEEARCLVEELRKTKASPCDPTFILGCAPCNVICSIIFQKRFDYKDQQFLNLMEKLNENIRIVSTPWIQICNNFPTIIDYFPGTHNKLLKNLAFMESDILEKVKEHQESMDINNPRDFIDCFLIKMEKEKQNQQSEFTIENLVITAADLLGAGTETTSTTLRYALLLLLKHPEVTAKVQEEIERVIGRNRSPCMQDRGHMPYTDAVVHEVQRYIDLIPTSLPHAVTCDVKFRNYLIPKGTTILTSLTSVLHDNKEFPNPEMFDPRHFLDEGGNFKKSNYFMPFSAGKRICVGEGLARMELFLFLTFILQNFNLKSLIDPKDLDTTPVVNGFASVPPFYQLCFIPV
Sequence of Cytochrome P450 3A4 (P08684 whole entry): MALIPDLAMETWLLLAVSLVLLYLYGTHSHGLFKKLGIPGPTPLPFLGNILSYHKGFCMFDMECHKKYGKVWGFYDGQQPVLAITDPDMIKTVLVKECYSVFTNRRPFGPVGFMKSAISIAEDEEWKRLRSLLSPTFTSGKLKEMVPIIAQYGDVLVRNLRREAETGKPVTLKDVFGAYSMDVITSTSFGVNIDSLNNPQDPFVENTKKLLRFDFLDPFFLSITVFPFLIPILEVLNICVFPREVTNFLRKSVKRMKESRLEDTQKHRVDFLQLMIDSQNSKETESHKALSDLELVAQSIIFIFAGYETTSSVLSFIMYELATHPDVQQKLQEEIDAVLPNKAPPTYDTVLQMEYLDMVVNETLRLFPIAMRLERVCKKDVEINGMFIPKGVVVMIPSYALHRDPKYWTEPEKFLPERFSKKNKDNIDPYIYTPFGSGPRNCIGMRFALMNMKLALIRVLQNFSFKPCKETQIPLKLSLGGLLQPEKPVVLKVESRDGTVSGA
Sequence of Cytochrome P450 2D6 (P10635 whole entry): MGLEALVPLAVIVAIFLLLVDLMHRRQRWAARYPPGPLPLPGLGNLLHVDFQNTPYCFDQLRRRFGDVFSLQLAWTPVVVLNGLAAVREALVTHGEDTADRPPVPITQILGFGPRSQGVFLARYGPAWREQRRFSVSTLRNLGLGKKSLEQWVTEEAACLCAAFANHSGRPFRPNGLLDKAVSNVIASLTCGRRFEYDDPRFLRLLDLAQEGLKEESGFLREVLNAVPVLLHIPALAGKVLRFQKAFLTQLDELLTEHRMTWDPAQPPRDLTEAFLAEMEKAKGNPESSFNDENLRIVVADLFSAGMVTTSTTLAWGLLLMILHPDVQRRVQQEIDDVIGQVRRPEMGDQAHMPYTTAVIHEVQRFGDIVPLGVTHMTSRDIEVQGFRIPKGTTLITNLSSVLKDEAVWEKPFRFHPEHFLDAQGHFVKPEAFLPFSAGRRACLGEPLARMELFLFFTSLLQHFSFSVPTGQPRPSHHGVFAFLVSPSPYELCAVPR
Sequence of hERG (Q12809 whole entry): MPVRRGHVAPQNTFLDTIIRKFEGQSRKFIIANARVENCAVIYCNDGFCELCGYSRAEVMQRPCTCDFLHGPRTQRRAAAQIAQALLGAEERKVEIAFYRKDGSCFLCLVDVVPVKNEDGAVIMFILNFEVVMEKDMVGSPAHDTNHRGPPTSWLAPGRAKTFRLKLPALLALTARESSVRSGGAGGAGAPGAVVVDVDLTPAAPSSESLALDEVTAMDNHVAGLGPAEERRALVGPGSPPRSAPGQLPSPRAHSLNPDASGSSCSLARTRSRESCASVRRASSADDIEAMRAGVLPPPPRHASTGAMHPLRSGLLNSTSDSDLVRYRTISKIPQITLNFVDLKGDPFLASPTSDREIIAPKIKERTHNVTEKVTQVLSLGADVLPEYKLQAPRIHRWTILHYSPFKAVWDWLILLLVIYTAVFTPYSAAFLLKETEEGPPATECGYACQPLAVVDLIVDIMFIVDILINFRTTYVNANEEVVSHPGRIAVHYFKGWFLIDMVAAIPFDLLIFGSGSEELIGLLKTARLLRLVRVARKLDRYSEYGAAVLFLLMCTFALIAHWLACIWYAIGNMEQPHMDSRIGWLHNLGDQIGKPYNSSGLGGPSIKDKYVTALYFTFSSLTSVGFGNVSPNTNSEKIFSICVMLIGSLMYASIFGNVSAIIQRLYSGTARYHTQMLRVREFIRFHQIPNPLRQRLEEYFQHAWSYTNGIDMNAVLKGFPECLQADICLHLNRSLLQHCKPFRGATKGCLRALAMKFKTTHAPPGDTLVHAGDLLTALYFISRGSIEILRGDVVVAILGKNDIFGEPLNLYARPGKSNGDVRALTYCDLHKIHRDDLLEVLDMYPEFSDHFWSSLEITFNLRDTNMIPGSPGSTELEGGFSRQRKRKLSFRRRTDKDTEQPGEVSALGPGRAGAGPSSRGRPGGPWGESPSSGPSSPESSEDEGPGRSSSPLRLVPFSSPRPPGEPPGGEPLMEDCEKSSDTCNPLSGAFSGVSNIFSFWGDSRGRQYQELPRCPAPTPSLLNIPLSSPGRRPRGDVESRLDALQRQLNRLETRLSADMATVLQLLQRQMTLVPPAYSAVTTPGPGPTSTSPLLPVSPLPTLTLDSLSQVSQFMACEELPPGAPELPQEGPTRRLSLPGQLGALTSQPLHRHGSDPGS
Sequence of Cytochrome P450 2B6 (P20813 whole entry): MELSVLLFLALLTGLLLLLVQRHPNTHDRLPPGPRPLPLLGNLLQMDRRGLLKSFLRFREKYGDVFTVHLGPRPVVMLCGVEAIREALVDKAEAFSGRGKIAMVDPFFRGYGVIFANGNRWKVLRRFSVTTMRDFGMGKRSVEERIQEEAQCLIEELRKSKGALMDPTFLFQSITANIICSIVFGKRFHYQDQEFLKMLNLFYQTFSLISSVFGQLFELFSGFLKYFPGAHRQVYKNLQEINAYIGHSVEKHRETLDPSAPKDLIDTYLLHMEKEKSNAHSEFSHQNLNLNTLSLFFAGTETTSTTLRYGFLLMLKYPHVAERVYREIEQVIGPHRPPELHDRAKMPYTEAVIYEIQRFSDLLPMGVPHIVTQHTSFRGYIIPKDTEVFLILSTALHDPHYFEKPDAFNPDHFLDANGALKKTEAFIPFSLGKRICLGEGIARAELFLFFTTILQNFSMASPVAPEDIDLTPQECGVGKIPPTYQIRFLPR

## O=C(CC1(c2ccccc2)C2CC3CC1CC(C2)C3O)N1CC(O)C1 (stereo in doubt; form 2)
[1]
  IC50: > 40 µM
[2]
  IC50: 48 µM
[3]
  Activity: Non-Toxic
[4]
  Papp B→A: 28.5 ×10⁻⁶ cm/s
[5]
  IC50: > 40 µM
[6]
  Activity: Non-Toxic
[7]
  IC50: 500 nM
[8]
  Drug metabolism: Metabolite_Detected
[9]
  Vd: 4.2 L/kg
[10]
  half-life: 360 min
[11]
  Kp: 0.15
[12]
  Tmax: 30 min
[13]
  fraction unbound: 0.35
[14]
  Stability: 80%
[15]
  half-life: 47 min
[16]
  IC50: > 40 µM
[17]
  fraction unbound: 0.37
[18]
  half-life: > 200 min
[19]
  solubility: 1800 µg/mL (≈ 5.27 mM)
[20]
  AUC(0-t) at 24 h: 4.6 µM·h
[21]
  half-life: > 200 min
[22]
  Activity: Non-Toxic
[23]
  IC50: > 40 µM
[24]
  Activity: Non-Toxic
[25]
  bioavailability: 72%
[26]
  EC50: 75 nM
[27]
  fraction unbound: 0.46
[28]
  bioavailability: 20%
[29]
  Kp: < 0.1
[30]
  AUC(0-t) at 24 h: ≤ 650 µM·h
[31]
  half-life: 444 min
[32]
  Drug metabolism: Metabolite_Detected
[33]
  inhibition at 30 µM: 10%
[34]
  half-life: 120 min
[35]
  IC50: > 40 µM
[36]
  clearance: 50 mL/min/kg
[37]
  IC50: > 40 µM
[38]
  clearance: 11 mL/min/kg
[39]
  Activity: Non-Toxic
[40]
  Drug metabolism: Metabolite_Detected
[41]
  Vd: 3 L/kg
[42]
  Vd: 2 L/kg
[43]
  IC50: 28.6 nM
[44]
  Drug uptake: Dose-dependent effect
[45]
  IC50: 7.9 µM
[46]
  IC50: > 40 µM
[47]
  IC50: > 40 µM
[48]
  Papp A→B: 10.5 ×10⁻⁶ cm/s
[49]
  MRT: 1.3 h
